# In ChEMBL document CHEMBL1132488, “On the bioactive conformation of NAN-190 (1) and MP3022 (2), 5-HT(1A) receptor antagonists” (J Med Chem, 1999):
# What was measured:
# [1] = organism: Rattus norvegicus; experiment: Effect on 8-OH-DAPT- induced behavioral syndrome(FT: forepaw treading) by the compound in reserpine pretreated rats at a dose of 32; FT mean score; assay type: functional
# How it was run: (§1)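 Reserpinized male Wistar rats (reserpine 1 mg/kg sc, 18 h before), groups of 6. Compound given ip in 1% Tween 80 60 min before 8-OH-DPAT 5 mg/kg sc. FBP/FT rated 0–3 at 3, 6, 9, 12 and 15 min after agonist, summed (max 15). Mean ± SEM; Newman–Keuls test; ED50 with range.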
# [2] = organism: Rattus norvegicus; experiment: Effect on 8-OH-DAPT- induced behavioral syndrome(FT: forepaw treading) by the compound in reserpine pretreated rats at a dose of 8; FT mean score; assay type: functional; how it was run: as §1
# [3] = organism: Rattus norvegicus; experiment: Induction of behavioral syndrome(FT: forepaw treading) by the compound in reserpine pretreated rats at a dose of 8; FT mean score; assay type: functional
# How it was run: (§2)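 Male Wistar rats (260–300 g) were given reserpine 1 mg/kg sc in saline 18 h before testing. Test compound was then given alone ip as a 1% Tween 80 suspension (2 mL/kg). FBP and FT were each scored 0–3 and summed (maximum 15). n=6 per group; mean ± SEM; Newman–Keuls test.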
# [4] = organism: Rattus norvegicus; experiment: Dose Inducing behavioral syndrome(FBP: flat body posture) by the compound in reserpine pretreated rats; assay type: functional
# How it was run: (§3)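 Male Wistar rats (260–300 g), groups of 6, given reserpine 1 mg/kg sc 18 h before test. Compounds given ip as 1% Tween 80 suspension. FBP and FT rated 0–3 in 45-s sessions every 3 min, starting 3 min after dosing. Score summed over 5 periods (max 15 per symptom). Mean ± SEM; Newman–Keuls test.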
# [5] = organism: Rattus norvegicus; experiment: Induction of behavioral syndrome(FT: forepaw treading) by the compound in reserpine pretreated rats at a dose of 32; FT mean score; assay type: functional; how it was run: as §2
# [6] = system: Rattus norvegicus; experiment: Induction of LLR(lower lip retraction) by the compound in rats at a dose of 2 mg/kg; LLR score; assay type: functional
# How it was run: (§4)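 Male Wistar rats, groups of 6, given compound alone ip as 1% Tween 80 suspension. Lower incisor visibility scored 0/0.5/1 at 15, 30 and 45 min after dosing, summed (max 3 per rat). Mean ± SEM versus vehicle, Newman–Keuls test; ED50 with range.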
# [7] = organism: Rattus norvegicus; experiment: Effect on 8-OH-DAPT- induced behavioral syndrome(FBP: flat body posture) by the compound in reserpine pretreated rats at a dose of 8; FBP mean score; assay type: functional; how it was run: as §1
# [8] = organism: Rattus norvegicus; experiment: Dose Inducing behavioral syndrome(FT: forepaw treading) by the compound in reserpine pretreated rats; assay type: functional; how it was run: as §3
# [9] = organism: Rattus norvegicus; experiment: Induction of behavioral syndrome(FBP: flat body posture) by the compound in reserpine pretreated rats at a dose of 16; FBP mean score; assay type: functional; how it was run: as §3
# [10] = organism: Rattus norvegicus; experiment: Effective dose of the required to induce LLR(lower lip retraction); assay type: functional; how it was run: as §4
# [11] = system: Rattus norvegicus; experiment: Induction of LLR(lower lip retraction) by the compound in rats at a dose of 4 mg/kg; LLR score; assay type: functional; how it was run: as §4
# [12] = organism: Rattus norvegicus; experiment: Effect on 8-OH-DAPT- induced behavioral syndrome(FT: forepaw treading) by the compound in reserpine pretreated rats at a dose of 16; FT mean score; assay type: functional; how it was run: as §1
# [13] = target: T1, 5-hydroxytryptamine receptor 1A (Rattus norvegicus, UniProt P19327); experiment: Ability to displace [3H]8-OH-DPAT from 5-hydroxytryptamine 1A receptor
# T1 sequence (P19327 whole entry): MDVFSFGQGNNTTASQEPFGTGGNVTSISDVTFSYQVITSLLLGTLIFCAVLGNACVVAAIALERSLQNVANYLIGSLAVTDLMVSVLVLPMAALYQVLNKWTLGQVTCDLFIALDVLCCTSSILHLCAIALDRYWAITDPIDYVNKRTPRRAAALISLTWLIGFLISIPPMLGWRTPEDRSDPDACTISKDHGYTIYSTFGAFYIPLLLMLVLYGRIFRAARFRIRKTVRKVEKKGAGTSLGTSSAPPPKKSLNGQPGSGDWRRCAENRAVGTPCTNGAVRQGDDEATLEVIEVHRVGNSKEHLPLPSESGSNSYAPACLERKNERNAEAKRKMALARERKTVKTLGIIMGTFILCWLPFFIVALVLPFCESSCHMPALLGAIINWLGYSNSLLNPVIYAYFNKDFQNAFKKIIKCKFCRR
# How it was run: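 Rat hippocampal membranes, [3H]8-OH-DPAT radioligand. Ki from at least three competition experiments, each with 10–14 drug concentrations run in triplicate. Ki calculated with the Cheng–Prusoff equation.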
# [14] = organism: Rattus norvegicus; experiment: Induction of behavioral syndrome(FBP: flat body posture) by the compound in reserpine pretreated rats at a dose of 32; FBP mean score; assay type: functional; how it was run: as §2
# [15] = organism: Rattus norvegicus; experiment: Effect on 8-OH-DAPT- induced behavioral syndrome(FBP: flat body posture) by the compound in reserpine pretreated rats at a dose of 16; FBP mean score; assay type: functional; how it was run: as §1
# [16] = organism: Rattus norvegicus; experiment: Induction of behavioral syndrome(FT: forepaw treading) by the compound in reserpine pretreated rats at a dose of 16; FT mean score; assay type: functional; how it was run: as §2
# [17] = organism: Rattus norvegicus; experiment: Induction of behavioral syndrome(FBP: flat body posture) by the compound in reserpine pretreated rats at a dose of 8; FBP mean score; assay type: functional; how it was run: as §2
# [18] = organism: Rattus norvegicus; experiment: Effect on 8-OH-DAPT- induced behavioral syndrome(FBP: flat body posture) by the compound in reserpine pretreated rats at a dose of 32; FBP mean score; assay type: functional; how it was run: as §1
# [19] = system: Rattus norvegicus; experiment: Induction of LLR(lower lip retraction) by the compound in rats at a dose of 8 mg/kg; LLR score; assay type: functional; how it was run: as §4
structure (smiles),measurement,setting,value
O=C1[C@H]2CCCC[C@H]2C(=O)N1CCCCN1CCc2ccccc2C1,FT mean score,[1],6
same,FT mean score,[2],9.8
same,FT mean score,[3],0.1
same,ED50,[4],> 32 mg/kg
same,FT mean score,[5],0.2
same,LLR score,[6],1
same,FBP mean score,[7],14.6
same,ED50,[8],17 mg/kg
same,FBP mean score,[9],2.3
same,ED50,[10],3.9 mg/kg
same,LLR score,[11],1.9
same,FT mean score,[12],7.7
same,Ki,[13],50 nM
same,FBP mean score,[14],3.7
same,FBP mean score,[15],13.3
same,FT mean score,[16],0.2
same,FBP mean score,[17],0.1
same,FBP mean score,[18],11.7
same,LLR score,[19],2.5
